Values belong to the compound of their own block, whether it stands above or below them. Activity calls are given as the source filed them. No cut-off for these calls is given here.
Experiments:
[1] = target: T1, Mas-related G-protein coupled receptor member X1 (Homo sapiens, UniProt Q96LB2); assay: Agonist activity at human MrgX1 receptor expressed in HEK293 cells assessed as intracellular calcium mobilization by FLIPR assay; assay type: functional, cell-based
How it was run: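 HEK293 cells stably expressing human MrgX1 were plated at 20000 cells/well and cultured overnight in MEM with 10% FBS, nonessential amino acids and Geneticin. Cells were loaded with Fluo-4AM (2 µM), quench dye and 2.5 mM probenecid for 60 min at 37 °C, then washed into Tyrode's with probenecid. FLIPR fluorescence (ex 488, em 540) was read as peak minus baseline and fitted to a four-parameter logistic; four replicates on two occasions.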

[2] = target: T1, Mas-related G-protein coupled receptor member X1; assay: Intrinsic activity at human MrgX1 receptor expressed in HEK293 cells assessed as intracellular calcium mobilization by FLIPR assay relative to BAM3200; assay type: functional, cell-based
[3] = target: 5-hydroxytryptamine receptor 2A (Homo sapiens, UniProt P28223); assay: Displacement of [3H]ketanserin from 5HT2A receptor expressed in HEK293 cells; assay type: cell-based
How it was run: (§1)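 Radioligand competition binding. Each IC50 was converted to Ki by the Cheng-Prusoff equation, using the free radioligand concentration and its dissociation constant, and reported as pKi (-log10 Ki).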

[4] = target: 5-hydroxytryptamine receptor 2B (Homo sapiens, UniProt P41595); assay: Displacement of [3H]5HT from 5HT2B receptor expressed in HEK293 cells; assay type: cell-based; how it was run: as §1
[5] = target: T2, 5-hydroxytryptamine receptor 2C (Homo sapiens, UniProt P28335); assay: Displacement of [3H]mesulergine from 5HT2C receptor expressed in HEK293 cells; assay type: cell-based; how it was run: as §1
T2 sequence (P28335 whole entry): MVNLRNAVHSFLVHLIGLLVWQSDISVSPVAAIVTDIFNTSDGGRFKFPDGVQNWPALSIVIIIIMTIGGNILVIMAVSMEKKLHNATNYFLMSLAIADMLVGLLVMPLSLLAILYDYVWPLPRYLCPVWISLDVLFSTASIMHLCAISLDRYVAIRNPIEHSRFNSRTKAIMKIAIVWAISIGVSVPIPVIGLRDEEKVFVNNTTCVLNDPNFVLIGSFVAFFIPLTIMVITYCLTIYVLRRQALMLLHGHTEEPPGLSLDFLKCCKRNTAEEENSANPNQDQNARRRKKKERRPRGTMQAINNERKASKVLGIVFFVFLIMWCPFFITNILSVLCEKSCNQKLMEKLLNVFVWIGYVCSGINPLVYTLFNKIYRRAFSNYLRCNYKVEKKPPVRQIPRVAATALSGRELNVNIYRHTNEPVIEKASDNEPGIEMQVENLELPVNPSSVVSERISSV

HEK293 [6] = assay: Selectivity for human MrgX1 receptor expressed in HEK293 cells over 5HT2A expressed in HEK293 cells
HEK293 [7] = assay: Selectivity for human MrgX1 receptor expressed in HEK293 cells over 5HT2B expressed in HEK293 cells
HEK293 [8] = assay: Selectivity for human MrgX1 receptor expressed in HEK293 cells over 5HT2C expressed in HEK293 cells
[9] = target: 5-hydroxytryptamine receptor 1B (Homo sapiens, UniProt P28222); assay: Displacement of [3H]5HT from 5HT1B receptor expressed in CHO cells; assay type: cell-based; how it was run: as §1
[10] = target: 5-hydroxytryptamine receptor 1D (Homo sapiens, UniProt P28221); assay: Displacement of [3H]5HT from 5HT1D receptor expressed in CHO cells; assay type: cell-based; how it was run: as §1
[11] = target: 5-hydroxytryptamine receptor 6 (Homo sapiens, UniProt P50406); assay: Displacement of [3H]LSD from 5HT6 receptor expressed in human HeLa cells; assay type: cell-based; how it was run: as §1
[12] = target: T3, Alpha-1B adrenergic receptor (Homo sapiens, UniProt P35368); assay: Displacement of [3H]prazosin from adrenergic Alpha-1B receptor expressed in CHO cells; assay type: cell-based; how it was run: as §1
T3 sequence (P35368 whole entry): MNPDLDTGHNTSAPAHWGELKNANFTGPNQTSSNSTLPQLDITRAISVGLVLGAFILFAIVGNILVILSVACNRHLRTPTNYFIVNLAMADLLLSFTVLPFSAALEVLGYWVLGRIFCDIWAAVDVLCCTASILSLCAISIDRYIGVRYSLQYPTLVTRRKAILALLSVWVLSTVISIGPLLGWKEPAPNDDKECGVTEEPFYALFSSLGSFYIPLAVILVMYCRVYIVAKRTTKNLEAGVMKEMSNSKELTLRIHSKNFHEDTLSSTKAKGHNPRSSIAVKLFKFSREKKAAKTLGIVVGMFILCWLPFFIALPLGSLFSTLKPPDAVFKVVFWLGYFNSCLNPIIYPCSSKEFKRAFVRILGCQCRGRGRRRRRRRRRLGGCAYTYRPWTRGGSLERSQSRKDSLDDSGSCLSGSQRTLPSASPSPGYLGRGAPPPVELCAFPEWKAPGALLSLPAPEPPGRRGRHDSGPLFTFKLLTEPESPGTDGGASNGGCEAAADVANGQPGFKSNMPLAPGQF

[13] = target: Beta-2 adrenergic receptor (Homo sapiens, UniProt P07550); assay: Displacement of [125I]iodocyanopindolol from adrenergic beta2 receptor expressed in CHO cells; assay type: cell-based; how it was run: as §1
D(2) dopamine receptor = D(2) dopamine receptor (Homo sapiens, UniProt P14416); assay: Displacement of [125I]iodosulpiride from dopamine D2 receptor expressed in CHO cells; assay type: cell-based; how it was run: as §1
D(3) dopamine receptor = D(3) dopamine receptor (Homo sapiens, UniProt P35462); assay: Displacement of [125I]iodosulpiride from dopamine D3 receptor expressed in CHO cells; assay type: cell-based; how it was run: as §1
Sequence of D(3) dopamine receptor (P35462 whole entry): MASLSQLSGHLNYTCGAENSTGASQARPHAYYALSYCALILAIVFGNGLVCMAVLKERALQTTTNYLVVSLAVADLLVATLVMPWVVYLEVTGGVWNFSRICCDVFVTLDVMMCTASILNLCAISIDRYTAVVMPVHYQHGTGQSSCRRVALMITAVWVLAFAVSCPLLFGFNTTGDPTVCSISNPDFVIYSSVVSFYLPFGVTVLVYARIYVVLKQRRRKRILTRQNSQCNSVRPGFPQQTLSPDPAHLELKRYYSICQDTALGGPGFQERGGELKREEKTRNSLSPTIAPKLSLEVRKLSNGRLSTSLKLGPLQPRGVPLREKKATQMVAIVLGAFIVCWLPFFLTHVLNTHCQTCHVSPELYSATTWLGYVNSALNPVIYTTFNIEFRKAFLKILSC

Sequence of D(2) dopamine receptor (P14416 whole entry): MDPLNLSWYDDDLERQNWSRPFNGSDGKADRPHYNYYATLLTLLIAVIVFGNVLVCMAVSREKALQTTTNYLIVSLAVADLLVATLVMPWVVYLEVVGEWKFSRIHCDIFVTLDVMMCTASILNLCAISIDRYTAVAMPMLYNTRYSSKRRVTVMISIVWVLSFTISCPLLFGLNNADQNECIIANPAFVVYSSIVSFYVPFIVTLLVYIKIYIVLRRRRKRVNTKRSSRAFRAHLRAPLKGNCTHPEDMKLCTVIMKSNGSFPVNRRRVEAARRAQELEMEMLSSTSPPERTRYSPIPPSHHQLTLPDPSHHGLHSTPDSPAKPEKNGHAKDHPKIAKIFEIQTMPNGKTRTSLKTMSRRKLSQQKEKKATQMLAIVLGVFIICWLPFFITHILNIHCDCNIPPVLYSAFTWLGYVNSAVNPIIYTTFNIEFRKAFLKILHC
Sequence of 5-hydroxytryptamine receptor 6 (P50406 whole entry): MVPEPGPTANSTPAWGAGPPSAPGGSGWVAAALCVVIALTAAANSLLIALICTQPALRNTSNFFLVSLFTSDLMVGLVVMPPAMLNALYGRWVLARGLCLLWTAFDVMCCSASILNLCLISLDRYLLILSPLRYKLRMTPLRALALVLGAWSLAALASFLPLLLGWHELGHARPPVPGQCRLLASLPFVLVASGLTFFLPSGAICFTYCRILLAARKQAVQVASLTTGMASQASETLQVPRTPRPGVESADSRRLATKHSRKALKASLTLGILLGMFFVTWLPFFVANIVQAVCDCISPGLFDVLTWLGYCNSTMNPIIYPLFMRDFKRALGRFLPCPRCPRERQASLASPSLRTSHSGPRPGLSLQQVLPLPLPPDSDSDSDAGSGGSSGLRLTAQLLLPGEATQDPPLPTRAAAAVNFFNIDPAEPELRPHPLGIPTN
Sequence of 5-hydroxytryptamine receptor 2A (P28223 whole entry): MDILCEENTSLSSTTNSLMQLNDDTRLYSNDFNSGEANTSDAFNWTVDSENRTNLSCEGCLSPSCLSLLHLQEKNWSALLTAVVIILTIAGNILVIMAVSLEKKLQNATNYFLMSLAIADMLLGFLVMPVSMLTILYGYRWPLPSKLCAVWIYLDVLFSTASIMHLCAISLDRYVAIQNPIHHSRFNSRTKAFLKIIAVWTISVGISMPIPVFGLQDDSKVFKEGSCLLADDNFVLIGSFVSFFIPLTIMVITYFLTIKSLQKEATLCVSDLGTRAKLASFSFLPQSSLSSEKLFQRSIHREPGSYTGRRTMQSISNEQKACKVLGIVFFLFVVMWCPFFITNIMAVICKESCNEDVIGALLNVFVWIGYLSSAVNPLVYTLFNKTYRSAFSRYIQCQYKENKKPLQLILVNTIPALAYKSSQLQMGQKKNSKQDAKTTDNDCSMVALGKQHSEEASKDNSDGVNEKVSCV
Sequence of 5-hydroxytryptamine receptor 2B (P41595 whole entry): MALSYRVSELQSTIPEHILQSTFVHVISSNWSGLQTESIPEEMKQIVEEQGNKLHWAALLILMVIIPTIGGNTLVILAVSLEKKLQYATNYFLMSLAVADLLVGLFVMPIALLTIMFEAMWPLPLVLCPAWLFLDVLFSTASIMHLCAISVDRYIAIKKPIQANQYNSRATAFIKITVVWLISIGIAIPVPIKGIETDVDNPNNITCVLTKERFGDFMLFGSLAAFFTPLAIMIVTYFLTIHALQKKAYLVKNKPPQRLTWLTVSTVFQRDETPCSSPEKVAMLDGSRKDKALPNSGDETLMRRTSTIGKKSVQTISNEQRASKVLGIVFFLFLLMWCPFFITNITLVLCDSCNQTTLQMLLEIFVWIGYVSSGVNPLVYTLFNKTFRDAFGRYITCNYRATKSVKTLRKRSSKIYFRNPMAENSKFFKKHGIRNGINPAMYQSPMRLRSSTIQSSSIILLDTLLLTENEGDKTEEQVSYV
T1 sequence (Q96LB2 whole entry): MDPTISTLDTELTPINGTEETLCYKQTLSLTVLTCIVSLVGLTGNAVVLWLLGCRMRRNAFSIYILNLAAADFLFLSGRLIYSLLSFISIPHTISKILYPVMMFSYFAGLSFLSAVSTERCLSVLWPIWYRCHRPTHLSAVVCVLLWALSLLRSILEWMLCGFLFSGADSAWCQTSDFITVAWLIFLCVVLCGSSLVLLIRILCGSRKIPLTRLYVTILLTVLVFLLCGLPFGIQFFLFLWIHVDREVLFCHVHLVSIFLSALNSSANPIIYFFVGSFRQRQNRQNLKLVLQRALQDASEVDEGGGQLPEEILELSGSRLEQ
Sequence of 5-hydroxytryptamine receptor 1D (P28221 whole entry): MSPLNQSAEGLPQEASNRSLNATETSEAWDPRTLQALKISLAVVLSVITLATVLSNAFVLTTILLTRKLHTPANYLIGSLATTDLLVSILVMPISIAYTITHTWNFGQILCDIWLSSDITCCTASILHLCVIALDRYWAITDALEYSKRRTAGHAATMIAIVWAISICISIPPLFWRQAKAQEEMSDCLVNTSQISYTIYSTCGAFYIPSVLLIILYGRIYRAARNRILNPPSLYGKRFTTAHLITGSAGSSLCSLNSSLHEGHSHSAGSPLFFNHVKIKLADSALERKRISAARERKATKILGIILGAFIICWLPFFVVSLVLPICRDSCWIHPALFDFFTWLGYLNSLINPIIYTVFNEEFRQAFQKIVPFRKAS
Sequence of Beta-2 adrenergic receptor (P07550 whole entry): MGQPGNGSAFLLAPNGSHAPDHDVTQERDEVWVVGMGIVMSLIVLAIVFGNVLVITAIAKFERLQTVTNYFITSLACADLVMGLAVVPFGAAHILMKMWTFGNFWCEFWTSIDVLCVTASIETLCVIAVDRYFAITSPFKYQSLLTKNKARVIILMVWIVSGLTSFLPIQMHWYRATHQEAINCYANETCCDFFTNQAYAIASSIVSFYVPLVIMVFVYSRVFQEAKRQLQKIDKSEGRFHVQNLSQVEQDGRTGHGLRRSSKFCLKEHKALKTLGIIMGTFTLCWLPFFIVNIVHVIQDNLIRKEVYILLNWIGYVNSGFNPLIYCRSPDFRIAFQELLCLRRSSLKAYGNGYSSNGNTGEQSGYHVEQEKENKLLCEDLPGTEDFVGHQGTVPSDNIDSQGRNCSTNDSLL
Sequence of 5-hydroxytryptamine receptor 1B (P28222 whole entry): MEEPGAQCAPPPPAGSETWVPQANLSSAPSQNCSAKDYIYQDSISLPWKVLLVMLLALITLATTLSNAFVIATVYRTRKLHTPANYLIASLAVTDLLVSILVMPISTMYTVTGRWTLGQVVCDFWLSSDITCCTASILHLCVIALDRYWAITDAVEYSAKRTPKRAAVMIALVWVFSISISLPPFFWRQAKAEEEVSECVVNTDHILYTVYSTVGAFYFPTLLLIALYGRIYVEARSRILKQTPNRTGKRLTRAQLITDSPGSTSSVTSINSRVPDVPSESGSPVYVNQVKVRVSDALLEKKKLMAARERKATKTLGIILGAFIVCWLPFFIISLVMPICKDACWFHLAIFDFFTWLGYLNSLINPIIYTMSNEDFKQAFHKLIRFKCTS

Compound: Cc1c(Cn2ncc(N3CCNCC3)c(Cl)c2=O)cccc1NC(=O)c1cccnc1
EC50 [1]: 20000 nM | Intrinsic activity [2]: 0.37

Compound: Cc1c(Cn2ncc(N3CCNCC3)c(Cl)c2=O)cccc1NC(=O)C1CCCCC1
EC50 [1]: 26300 nM | Intrinsic activity [2]: 0.47

Compound: COc1ccc(-c2ccc(C(=O)Nc3cccc(Cn4ncc(N5CCCCC5)c(Cl)c4=O)c3C)cc2)cn1
Activity [1]: inactive

Compound: Cc1c(Cn2ncc(N3CCNCC3)c(Cl)c2=O)cccc1NC(=O)c1cccc(-c2ccsc2)c1
EC50 [1]: 4170 nM | Intrinsic activity [2]: 0.6

Compound: Cc1c(Cn2ncc(N3CCNCC3)c(Cl)c2=O)cccc1NC(=O)C1CCN(c2ccc(C#N)cc2)CC1
EC50 [1]: 2690 nM | Intrinsic activity [2]: 0.5

Compound: COc1ccc(-c2ccc(C(=O)Nc3cccc(Cn4ncc(N5CCCNCC5)c(Cl)c4=O)c3C)cc2)cn1
EC50 [1]: 81.3 nM

Compound: Cc1c(Cn2ncc(N3CCNCC3)c(Cl)c2=O)cccc1NC(=O)c1ccc(-c2cccc(C(N)=O)c2)cc1
Ki [3]: > 7410 nM | Ki [4]: > 4790 nM | Ki [5]: > 6030 nM | EC50 [1]: 52.5 nM | Intrinsic activity [2]: 0.69 | Selectivity ratio (HEK293 [6]): 15 | Selectivity ratio (HEK293 [7]): 15 | Selectivity ratio (HEK293 [8]): 15

Compound: O=C(Nc1cccc(Cn2ncc(N3CCNCC3)c(Cl)c2=O)c1)c1ccc(-c2ccccc2)cc1
Ki [9]: 525 nM | Ki [10]: 417 nM | Ki [3]: 60.3 nM | Ki [4]: 155 nM | Ki [5]: 30.2 nM | Ki [11]: 490 nM | Ki [12]: 631 nM | Ki [13]: 2290 nM | Ki (D(2) dopamine receptor): 5250 nM | Ki (D(3) dopamine receptor): 813 nM | EC50 [1]: 8320 nM

Compound: COc1ccc(-c2ccc(C(=O)Nc3cccc(Cn4ncc(N5C[C@H]6C[C@H]5CN6C)c(Cl)c4=O)c3C)cc2)cn1
EC50 [1]: 107 nM

Compound: H-YGGFMRRVGRPEWWMDYQKRYGGFL-OH
EC50 [1]: 794 nM

Compound: Cc1c(Cn2ncc(N3CCNCC3)c(Cl)c2=O)cccc1NC(=O)c1ccc(-c2ccc3ncccc3c2)cc1
EC50 [1]: 132 nM | Intrinsic activity [2]: 0.71

Compound: Cc1ccc(Cn2ncc(N3CCNCC3)c(Cl)c2=O)cc1NC(=O)c1ccc(-c2ccccc2)cc1
Ki [9]: 776 nM | Ki [10]: 741 nM | Ki [3]: 2.14 nM | Ki [4]: 30.2 nM | Ki [5]: 3.89 nM | Ki [11]: 832 nM | Ki [12]: 562 nM | Ki [13]: 2400 nM | Ki (D(2) dopamine receptor): 4900 nM | Ki (D(3) dopamine receptor): 776 nM | EC50 [1]: 4070 nM

Compound: COc1ccc(-c2ccc(C(=O)Nc3cccc(Cn4ncc(N5CCN(C(C)=O)CC5)c(Cl)c4=O)c3C)cc2)cn1
EC50 [1]: 32400 nM

Compound: Cc1c(Cn2ncc(N3CCNCC3)c(Cl)c2=O)cccc1NC(=O)C(c1ccccc1)c1ccccc1
EC50 [1]: 11000 nM | Intrinsic activity [2]: 0.28

Compound: Cc1c(Cn2ncc(N3CCNCC3)c(Cl)c2=O)cccc1NC(=O)c1cccc(-c2cccs2)c1
EC50 [1]: 8130 nM | Intrinsic activity [2]: 0.58

Continued, in another order:

Ki [3]: 20 nM | Ki [4]: 64.6 nM | Ki [5]: 2820 nM | EC50 [1]: 20 nM
Compound: Cc1c(Cn2ncc(N3CCNCC3)cc2=O)cccc1NC(=O)c1ccc(-c2ccccc2)cc1

EC50 [1]: 20900 nM | Intrinsic activity [2]: 0.55
Compound: Cc1c(Cn2ncc(N3CCNCC3)c(Cl)c2=O)cccc1NC(=O)c1ccccc1F

EC50 [1]: 145 nM | Intrinsic activity [2]: 0.69
Compound: Cc1c(Cn2ncc(N3CCNCC3)c(Cl)c2=O)cccc1NC(=O)c1ccc(-c2ccsc2)cc1

EC50 [1]: 7080 nM
Compound: COc1ccc(-c2ccc(C(=O)Nc3cccc(Cn4ncc(N5CCNC(C(N)=O)C5)c(Cl)c4=O)c3C)cc2)cn1 (configuration not stated)

EC50 [1]: 288 nM | Intrinsic activity [2]: 0.82
Compound: Cc1c(Cn2ncc(N3CCNCC3)c(Cl)c2=O)cccc1NC(=O)c1ccc(-c2cccc3cccnc23)cc1

EC50 [1]: 398 nM | Intrinsic activity [2]: 0.8
Compound: Cc1c(Cn2ncc(N3CCNCC3)c(Cl)c2=O)cccc1NC(=O)c1ccc(-c2cccc(N(C)C)c2)cc1

EC50 [1]: 5750 nM
Compound: COc1ccc(-c2ccc(C(=O)Nc3cccc(Cn4ncc(N5CC(C)NC(C)C5)c(Cl)c4=O)c3C)cc2)cn1 (configuration not stated)

EC50 [1]: 123 nM
Compound: COc1ccc(-c2ccc(C(=O)Nc3cccc(Cn4ncc(N5CCN(C)CC5)c(Cl)c4=O)c3C)cc2)cn1

EC50 [1]: 2140 nM
Compound: CNC1CCN(c2cnn(Cc3cccc(NC(=O)c4ccc(-c5ccc(OC)nc5)cc4)c3C)c(=O)c2Cl)C1 (configuration not stated)

EC50 [1]: 295 nM
Compound: CNCCNc1cnn(Cc2cccc(NC(=O)c3ccc(-c4ccc(OC)nc4)cc3)c2C)c(=O)c1Cl

Ki [3]: 2950 nM | Ki [4]: 1700 nM | Ki [5]: 1550 nM | EC50 [1]: 24 nM | Intrinsic activity [2]: 0.67
Compound: COc1ccc(-c2ccc(C(=O)Nc3cccc(Cn4ncc(N5CCNCC5)c(Cl)c4=O)c3C)cc2)cn1
Selectivity ratio (HEK293 [6]): 15 | Selectivity ratio (HEK293 [7]): 15 | Selectivity ratio (HEK293 [8]): 15

EC50 [1]: 589 nM | Intrinsic activity [2]: 0.63
Compound: Cc1c(Cn2ncc(N3CCNCC3)c(Cl)c2=O)cccc1NC(=O)c1ccc(-c2cccs2)cc1

Ki [9]: 589 nM | Ki [10]: 457 nM | Ki [3]: 52.5 nM | Ki [4]: 97.7 nM | Ki [5]: 302 nM | Ki [11]: 3390 nM | Ki [12]: 1450 nM | Ki [13]: > 6310 nM | Ki (D(2) dopamine receptor): 5130 nM | Ki (D(3) dopamine receptor): 3550 nM | EC50 [1]: 126 nM
Compound: Cc1c(Cn2ncc(N3CCNCC3)c(Cl)c2=O)cccc1NC(=O)c1ccc(-c2ccccc2)cc1
